Assay results: ChEMBL document CHEMBL1122917, “Vinblastin-23-oyl amino acid derivatives: chemistry, physicochemical data, toxicity, and antitumor activities against P388 and L1210 leukemias” (J Med Chem, 1985)

Legend:
Assay type in all cases: functional
Mus musculus [1] = assay: Number of survivors on 30th day at dose 0.5 mg/kg/day in 10 mice implanted with P388 leukemia cell line; 0/10
Mus musculus [2] = assay: Number of survivors on 30th day at dose 1.5 mg/kg/day in 10 mice implanted with P388 leukemia cell line; 0/10
Mus musculus [3] = assay: Number of survivors of DBA2 mice on 30th day after inoculation with L1210 leukemia cell line intravenously at a dose of 3.5 mg/kg/day; 0/10; settings: route intravenous
Mus musculus [4] = assay: Number of survivors of DBA2 mice on 30th day after inoculation with L1210 leukemia cell line intravenously at a dose of 6.5 mg/kg/day; 0/10; settings: route intravenous
Mus musculus [5] = assay: Number of survivors of DBA2 mice on 60th day after inoculation with L1210 leukemia cell line intravenously at a dose of 1 mg/kg/day; 0/10; settings: route intravenous
Mus musculus [6] = assay: Number of survivors of DBA2 mice on 30th day after inoculation with L1210 leukemia cell line intravenously at a dose of 1 mg/kg/day; 0/10; settings: route intravenous
Mus musculus [7] = assay: Number of survivors of DBA2 mice on 60th day after inoculation with L1210 leukemia cell line intravenously at a dose of 4.5 mg/kg/day; 0/10; settings: route intravenous
Mus musculus [8] = assay: Percent increase in life span at dose 2.5 mg/kg/day in 10 mice implanted with P388 leukemia cell line for 1st scheduled day
Mus musculus [9] = assay: Number of survivors of DBA2 mice on 30th day after inoculation with L1210 leukemia cell line intravenously at a dose of 2.5 mg/kg/day; 0/11; settings: route intravenous
Mus musculus [10] = assay: Number of survivors on 30th day at dose 7 mg/kg/day in 10 mice implanted with P388 leukemia cell line; 0/10
Mus musculus [11] = assay: Percent increase in life span at dose 2 mg/kg/day in 10 mice implanted with P388 leukemia cell line for 1st scheduled day
Mus musculus [12] = assay: Percent increase in life span at dose 2.5 mg/kg/day in 10 mice implanted with P388 leukemia cell line
Mus musculus [13] = assay: Number of survivors on 60th day at dose 2 mg/kg/day in 7 mice implanted with P388 leukemia cell line for 1,8,15 scheduled days; 0/11
Mus musculus [14] = assay: Number of survivors on 30th day at dose 3 mg/kg/day in 10 mice implanted with P388 leukemia cell line; 0/10
Mus musculus [15] = assay: Number of survivors of DBA2 mice on 30th day after inoculation with L1210 leukemia cell line intraperitoneally at a dose of 6 mg/kg/day; 0/10; settings: route intraperitoneal
Mus musculus [16] = assay: Percent increase in life span at dose 4 mg/kg/day in 7 mice implanted with P388 leukemia cell line for 1,8,15 scheduled day from Exp-1
Mus musculus [17] = assay: Number of survivors on 30th day at dose 4 mg/kg/day in 10 mice implanted with P388 leukemia cell line; 0 /10
Mus musculus [18] = assay: Number of survivors on 30th day at dose 3 mg/kg/day in 10 mice implanted with P388 leukemia cell line; 0 /10
Mus musculus [19] = assay: Number of survivors on 30th day at dose 5 mg/kg/day in 9 mice implanted with P388 leukemia cell line; 1/9
Mus musculus [20] = assay: Percent increase in life span at dose 6 mg/kg/day in 10 mice implanted with P388 leukemia cell line for 1st schedule day
Mus musculus [21] = assay: Percent increase in life span at dose 8 mg/kg/day in 7 mice implanted with P388 leukemia cell line for 1,8,15 schedule days from Exp-1
Mus musculus [22] = assay: Number of survivors on 60th day at dose 6 mg/kg/day in 7 mice implanted with P388 leukemia cell line for 1,8.15 scheduled days from Exp-1; 0/10
Mus musculus [23] = assay: Number of survivors on 60th day at dose 6 mg/kg/day in 9 mice implanted with P388 leukemia cell line; 0/10
Mus musculus [24] = assay: Number of survivors on 30th day at dose 6 mg/kg/day in 10 mice implanted with P388 leukemia cell line; 1/10
Mus musculus [25] = assay: Percent increase in life span at dose 7 mg/kg/day in 9 mice implanted with P388 leukemia cell line for 1st schedule day
Mus musculus [26] = assay: Number of survivors of DBA2 mice on 60th day after inoculation with L1210 leukemia cell line intravenously at a dose of 58 mg/kg/day; 0/10; settings: route intravenous
Mus musculus [27] = assay: Number of survivors on 60th day at dose 65 mg/kg/day in 10 mice implanted with P388 leukemia cell line for 1st scheduled day; 1/10
Mus musculus [28] = assay: Percent increase in life span at dose 60 mg/kg/day in 10 mice implanted with P388 leukemia cell line for 1,5,9 schedule days
Mus musculus [29] = assay: Percent increase in life span at dose 55 mg/kg/day in 10 mice implanted with P388 leukemia cell line for 1st schedule day
Mus musculus [30] = assay: Number of survivors on 60th day at dose 55 mg/kg/day in 10 mice implanted with P388 leukemia cell line for 1st scheduled day; 6/10
Mus musculus [31] = assay: Percent increase in life span at dose 65 mg/kg/day in 10 mice implanted with P388 leukemia cell line for 1st schedule day
Mus musculus [32] = assay: Percent increase in life span of DBA2 mice after inoculation with L1210 leukemia intravenously at a dose of 58 mg/kg per day; settings: route intravenous
Mus musculus [33] = assay: Number of survivors on 60th day at dose 58 mg/kg/day in 10 mice implanted with P388 leukemia cell line; 0/10
Mus musculus [34] = assay: Percent increase in life span at dose 56 mg/kg/day in 10 mice implanted with P388 leukemia cell line
Mus musculus [35] = assay: Number of survivors on 30th day at dose 70 mg/kg/day in 10 mice implanted with P388 leukemia cell line; 5/11
Mus musculus [36] = assay: Percent increase in life span of DBA2 mice after inoculation with L1210 leukemia intravenously at a dose of 45 mg/kg per day; settings: route intravenous
Summary of the method: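 Female DBA2 mice inoculated iv on day 0 with 10^4 L1210 cells; drugs given iv as sulfate salts in physiological saline, mostly once on day 1. %ILS from all deaths and survivors as (T/C × 100) − 100; survivors scored on days 30 and 60.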

Mus musculus [37] = assay: Number of survivors on 60th day at dose 40 mg/kg/day in 10 mice implanted with P388 leukemia cell line; 4/10
Mus musculus [38] = assay: Number of survivors on 30th day at dose 56 mg/kg/day in 10 mice implanted with P388 leukemia cell line; 4/10
Mus musculus [39] = assay: Number of survivors of DBA2 mice on 30th day after inoculation with L1210 leukemia cell line intravenously at a dose of 70 mg/kg/day; 0/10; settings: route intravenous
Mus musculus [40] = assay: Number of survivors on 60th day at dose 65 mg/kg/day in 10 mice implanted with P388 leukemia cell line; 7/9
Mus musculus [41] = assay: Number of survivors on 60th day at dose 75 mg/kg/day in 7 mice implanted with P388 leukemia cell line for 1,8,15 scheduled days in Exp-1; 6/10

What does the source list for `CC[C@]1(O)C[C@H]2CN(CCc3c([nH]c4ccccc34)[C@@](C(=O)OC)(c3cc4c(cc3OC)N(C=O)[C@H]3[C@@](O)(C(=O)OC)[C@H](OC(C)=O)[C@]5(CC)C=CCN6CC[C@]43[C@@H]65)C2)C1` [VINCRISTINE]?
Survivors (Mus musculus [1]): 0; Survivors (Mus musculus [2]): 0; Survivors (Mus musculus [3]): 0; Survivors (Mus musculus [4]): 0; Survivors (Mus musculus [5]): 0; Survivors (Mus musculus [6]): 0; Survivors (Mus musculus [7]): 0

What does the source list for `CC[C@]1(O)C[C@@H]2CN(CCc3c([nH]c4ccccc34)[C@@](C(=O)OC)(c3cc4c(cc3OC)N(C)[C@H]3[C@@](O)(C(N)=O)[C@H](O)[C@]5(CC)C=CCN6CC[C@]43[C@@H]65)C2)C1` [VINDESINE]?
ILS at 2.5 mg/kg/day (Mus musculus [8]): 32%; Survivors (Mus musculus [9]): 0; Survivors (Mus musculus [10]): 0; ILS at 2 mg/kg/day (Mus musculus [11]): 28%; ILS at 2.5 mg/kg/day (Mus musculus [12]): 19%; Survivors (Mus musculus [13]): 0; Survivors (Mus musculus [14]): 0

For `CC[C@]1(O)C[C@@H]2CN(CCc3c([nH]c4ccccc34)[C@@](C(=O)OC)(c3cc4c(cc3OC)N(C)[C@H]3[C@@](O)(C(=O)OC)[C@H](OC(C)=O)[C@]5(CC)C=CCN6CC[C@]43[C@@H]65)C2)C1` [VINBLASTINE], which Survivors (Mus musculus [15]) is on record?
The Survivors was 0.

What about the ILS at 4 mg/kg/day (Mus musculus [16]) of the same molecule?
Its ILS at 4 mg/kg/day is 58%.

What about the Survivors (Mus musculus [17]) of the same molecule?
Its Survivors is 0.

And the Survivors (Mus musculus [18])?
Its Survivors is 0.

For `CCOC(=O)[C@@H](NC(=O)[C@@]1(O)[C@H](O)[C@]2(CC)C=CCN3CC[C@@]4(c5cc([C@@]6(C(=O)OC)C[C@H]7C[N@](CCc8c6[nH]c6ccccc86)C[C@](O)(CC)C7)c(OC)cc5N(C)[C@@]14C)[C@@H]32)[C@@H](C)CC`, which Survivors (Mus musculus [19]) is on record?
The Survivors was 1.

What about the ILS at 6 mg/kg/day (Mus musculus [20]) of the same molecule?
The ILS at 6 mg/kg/day was 74%.

What about the ILS at 8 mg/kg/day (Mus musculus [21]) of the same molecule?
Its ILS at 8 mg/kg/day is 119%.

And the Survivors (Mus musculus [22])?
The Survivors was 0.

What about the Survivors (Mus musculus [23]) of the same molecule?
Its Survivors is 0.

And the Survivors (Mus musculus [24])?
The Survivors was 1.

And the ILS at 7 mg/kg/day (Mus musculus [25])?
The ILS at 7 mg/kg/day was 37%.

What does the source list for `CCOC(=O)[C@H](Cc1c[nH]c2ccccc12)NC(=O)[C@@]1(O)[C@H](O)[C@]2(CC)C=CCN3CC[C@@]4(c5cc([C@@]6(C(=O)OC)C[C@H]7C[N@](CCc8c6[nH]c6ccccc86)C[C@](O)(CC)C7)c(OC)cc5N(C)[C@@]14C)[C@@H]32`?
Survivors (Mus musculus [26]): 0; Survivors (Mus musculus [27]): 1; ILS at 60 mg/kg/day (Mus musculus [28]): > 426%; ILS at 55 mg/kg/day (Mus musculus [29]): > 261%; Survivors (Mus musculus [30]): 6; ILS at 65 mg/kg/day (Mus musculus [31]): 82%; ILS at 58 mg/kg/day (Mus musculus [32]): 48.7%; Survivors (Mus musculus [33]): 0; ILS at 56 mg/kg/day (Mus musculus [34]): 113%; Survivors (Mus musculus [35]): 5; ILS at 45 mg/kg/day (Mus musculus [36]): 92%; Survivors (Mus musculus [37]): 4; Survivors (Mus musculus [38]): 4; Survivors (Mus musculus [39]): 0; Survivors (Mus musculus [40]): 7; Survivors (Mus musculus [41]): 6
